Assay results: PMC12573768 (RSC Advances, 2025)
Like-named read-outs stand apart in the source and are kept apart here. Values belong to the compound of their own block, whether it stands above or below them.

Tests used:
α-glucosidase [1] = target: T1, α-glucosidase (Saccharomyces cerevisiae, UniProt P53341); assay: α-Glucosidase inhibitory activity; assay type: biochemical
[2] = target: T2, porcine pancreatic α-amylase (Sus scrofa, UniProt P00690); assay: α-Amylase inhibitory activity; assay type: biochemical
T2 sequence (P00690 16-511): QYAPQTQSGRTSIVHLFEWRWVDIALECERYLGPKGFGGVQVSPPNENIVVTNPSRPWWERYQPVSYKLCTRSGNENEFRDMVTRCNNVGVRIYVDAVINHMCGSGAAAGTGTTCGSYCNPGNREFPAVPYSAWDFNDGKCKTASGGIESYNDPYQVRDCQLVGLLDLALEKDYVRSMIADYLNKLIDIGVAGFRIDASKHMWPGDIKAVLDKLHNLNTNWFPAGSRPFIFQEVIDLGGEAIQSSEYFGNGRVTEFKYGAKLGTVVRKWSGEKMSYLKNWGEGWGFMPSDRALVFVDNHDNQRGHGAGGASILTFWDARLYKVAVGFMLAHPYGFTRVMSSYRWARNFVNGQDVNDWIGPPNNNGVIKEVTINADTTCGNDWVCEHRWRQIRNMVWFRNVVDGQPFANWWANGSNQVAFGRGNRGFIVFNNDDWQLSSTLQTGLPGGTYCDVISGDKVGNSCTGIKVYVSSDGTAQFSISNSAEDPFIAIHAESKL

[3] = Free radical scavenging activity; details: for IC50: read-out: (IC50 ± SEM) Antioxidant activity (DPPH radical)
In short: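 Test compound in DMSO mixed with 0.2 mM DPPH in 95% methanol (1:3 by volume) and held 1 h in the dark at room temperature. Absorbance read at 517 nm; scavenging calculated relative to control, with ascorbic acid as reference. IC50 from non-linear regression; triplicate; mean ± SEM.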

[4] = test system: fructosamine formation in BSA-fructose model; assay: Fructosamine inhibition, NBT assay, BSA-fructose model; assay type: biochemical; details: 50 °C 24 hours
In short: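 Test compound and BSA-fructose solution mixed 1:1 and incubated at 50 °C for 24 h, with aminoguanidine as positive control. Incubated mixture was treated with 300 μM NBT in 0.1 M sodium carbonate, pH 10.6, at 37 °C for 15 min, then absorbance read at 530 nm. Inhibition was calculated with control and sample blanks. Run in triplicate; mean ± SEM.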

[5] = test system: AGEs formation in BSA-fructose model; assay: AGEs inhibition, fluorescence, BSA-fructose model; assay type: biochemical; details: 50 °C 24 hours
In short: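 Test compound and BSA-fructose solution mixed 1:1 and incubated at 50 °C for 24 h, with aminoguanidine as positive control. An aliquot of the mixture was diluted fivefold and fluorescence read at excitation 375 nm and emission 440 nm. Inhibition was calculated from control, control blank, sample and sample blank intensities. Run in triplicate; IC50 derived; mean ± SEM.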

3T3-L1 cells = assay: MTT cytotoxicity assay; assay type: cell-based; details: 3T3-L1, up to 50 μM, 12 hours
In short: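 3T3-L1 cells grown in DMEM with 10% FBS, 1% penicillin–streptomycin and 0.2% amphotericin at 37 °C, 5% CO2. Seeded at 2.0 × 10^4 cells/well overnight, PBS-washed, then exposed to test compound (0–50 μM in DMEM) for 12 h. After washing, 0.05% MTT in DMEM for 3 h; formazan dissolved in DMSO and read at 590 nm (reference 620 nm). IC50 by non-linear regression; triplicate.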

[6] = Stability under physiological conditions; assay type: physicochemical; details: 200 μM, 1X PBS pH 7.4, 37 °C, 10 days
In short: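 Test compound at 200 μM in 1X PBS, pH 7.4, incubated at 37 °C. A sample taken immediately was extracted three times with ethyl acetate, evaporated and stored at −20 °C; a second sample was extracted likewise after 10 days. Both residues were analysed by LC-MS on a C18 column.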

[7] = in vivo study by Wang et al. ref 55; cited from earlier work
Caco-2 monolayer = details: Caco-2 cell model ref 55; cited from earlier work
C57BL/KsJ-db/db mice = details: Jung et al. ref 52; cited from earlier work
[8] = cited from earlier work; for Stability improvement compared to ester form: rat plasma, Yang et al. ref 58
α-amylase = target: T3, α-amylase (Sus scrofa, UniProt P00690); details: vs EGCG, Liu et al. ref 37; cited from earlier work
T3 sequence (P00690 16-511): T2 sequence (P00690 16-511)

α-glucosidase [9] = target: T1, α-glucosidase; details: vs EGCG, Liu et al. ref 37; cited from earlier work

T1 sequence (P53341 whole entry): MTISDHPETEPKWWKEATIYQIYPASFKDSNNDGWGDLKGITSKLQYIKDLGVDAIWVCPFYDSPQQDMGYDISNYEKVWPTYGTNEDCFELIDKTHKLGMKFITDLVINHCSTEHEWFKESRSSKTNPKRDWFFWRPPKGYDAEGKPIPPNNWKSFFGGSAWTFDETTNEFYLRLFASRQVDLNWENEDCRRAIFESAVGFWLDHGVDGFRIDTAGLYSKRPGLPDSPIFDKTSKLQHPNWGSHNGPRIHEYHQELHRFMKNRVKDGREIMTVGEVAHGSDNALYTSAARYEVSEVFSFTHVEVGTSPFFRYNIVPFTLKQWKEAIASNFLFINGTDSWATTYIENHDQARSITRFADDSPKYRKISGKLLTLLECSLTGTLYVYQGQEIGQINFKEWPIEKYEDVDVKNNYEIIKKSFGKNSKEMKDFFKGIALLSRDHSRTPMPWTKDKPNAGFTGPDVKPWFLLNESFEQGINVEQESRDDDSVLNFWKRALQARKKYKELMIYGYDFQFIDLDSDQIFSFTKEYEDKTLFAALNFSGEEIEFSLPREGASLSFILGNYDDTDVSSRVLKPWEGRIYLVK

IC50 (α-glucosidase [1]): 17.4 ± 0.87 µM
IC50 [2]: 72.8 ± 1.83 µM
IC50 ([3]; mean ± SEM, triplicate): 16.4 ± 0.48 µM
Compound: CCCCCCCCCCCCNC(=O)/C=C/c1ccc(O)c(O)c1 [CA12, (E)-3-(3,4-Dihydroxyphenyl)-N-dodecylacrylamide]

IC50 (α-glucosidase [1]): 13.7 ± 0.44 µM
IC50 [2]: > 500 µM
IC50 ([3]; mean ± SEM, triplicate): 24.3 ± 0.58 µM
Compound: CCCCCCCCNC(=O)/C=C/c1ccc(O)c(O)c1 [CA8, (E)-3-(3,4-Dihydroxyphenyl)-N-octylacrylamide]

IC50 (α-glucosidase [1]): 1.94 ± 0.06 µM
α-Glucosidase inhibition potency relative to parent CA (α-glucosidase [1]; ratio of IC50 values, vs CA): 6392 times
α-Glucosidase inhibition potency relative to acarbose (α-glucosidase [1]; ratio of IC50 values, vs acarbose): 113 times
IC50 [2]: 27 ± 0.83 µM
IC50 ([3]; mean ± SEM, triplicate): 14 ± 0.38 µM
Stability under physiological conditions (degradation by LC-MS) [6]: did not exhibit any degradation
Compound: CCCCCCCCCCCCCCNC(=O)/C=C/c1ccc(O)c(O)c1 [CA14, (E)-3-(3,4-Dihydroxyphenyl)-N-tetradecylacrylamide]
Antioxidant activity relative to 15c ([3]; ratio of DPPH IC50 values, vs 15c): 1.2 fold
Antioxidant activity relative to CA ([3]; ratio of DPPH IC50 values, vs CA): 2.5 times
Antioxidant activity relative to Vitamin C ([3]; ratio of DPPH IC50 values, vs Vitamin C): 2.3 fold
Inhibition of fructosamine formation ([4]; 5 mM): 33%
Inhibition of fructosamine formation ([4]; 10 mM): 70%
Inhibition of AGEs ([5]; 5 mM): 44%
Inhibition of AGEs ([5]; 10 mM): 79%
Cytotoxicity (cell viability, MTT) (3T3-L1 cells): no significant cytotoxicity

(IC50 ± SEM) α-Glucosidase inhibition (α-glucosidase [1]; mean ± SEM, triplicate): No activity
(IC50 ± SEM) α-Amylase inhibition ([2]; mean ± SEM, triplicate): No activity
IC50 ([3]; mean ± SEM, triplicate): 32.7 ± 0.47 µM
Compound: O=C1O[C@H]([C@@H](O)CO)C(O)=C1O [Vitamin C, L-ascorbic acid, reference compound]

Compound: N=C(N)NN [AG, Aminoguanidine, reference compound]
Inhibition of fructosamine formation ([4]; 5 mM): 9%
Inhibition of fructosamine formation ([4]; 10 mM): 30%
Inhibition of AGEs ([5]; 5 mM): 43%
Inhibition of AGEs ([5]; 10 mM): 70%

(IC50 ± SEM) Antioxidant activity (DPPH radical) ([3]; mean ± SEM, triplicate): No activity
Compound: C[C@H]1O[C@H](O[C@H]2[C@H](O)[C@@H](O)[C@@H](O[C@H]3[C@H](O)[C@@H](O)C(O)O[C@@H]3CO)O[C@@H]2CO)[C@H](O)[C@@H](O)[C@@H]1N[C@H]1C=C(CO)[C@@H](O)[C@H](O)[C@H]1O (stereo partly shown) [Acarbose, reference compound]

IC50 (α-glucosidase [1]): 38 ± 1.57 µM
IC50 [2]: > 500 µM
IC50 ([3]; mean ± SEM, triplicate): 20.8 ± 0.45 µM
Compound: CCCCNC(=O)/C=C/c1ccc(O)c(O)c1 [CA4, (E)-3-(3,4-Dihydroxyphenyl)-N-butylacrylamide]

IC50 ([3]; mean ± SEM, triplicate): 34.3 ± 0.52 µM
Compound: O=C(O)/C=C/c1ccc(O)c(O)c1 [CA, Caffeic acid]
Bioavailability [7]: 14.70%
Caco-2 monolayer permeability (Caco-2 monolayer): poor
Blood glucose lowering effect (C57BL/KsJ-db/db mice): significant blood glucose lowering effect

IC50 (α-glucosidase [1]): 19.1 ± 0.64 µM
IC50 [2]: > 500 µM
IC50 ([3]; mean ± SEM, triplicate): 23.4 ± 0.77 µM
Compound: CCCCCCCCCCNC(=O)/C=C/c1ccc(O)c(O)c1 [CA10, (E)-3-(3,4-Dihydroxyphenyl)-N-decylacrylamide]

Compound: O=C(/C=C/c1ccc(O)c(O)c1)OCCc1ccccc1 [CAPE, caffeic acid phenethyl ester]
Stability in rat plasma ([8]; esterases ref 57): rapid decomposition

IC50 (α-glucosidase [1]): 51.5 ± 2.36 µM
IC50 [2]: > 500 µM
IC50 ([3]; mean ± SEM, triplicate): 23.7 ± 0.59 µM
Compound: CCCCCCNC(=O)/C=C/c1ccc(O)c(O)c1 [CA6, (E)-3-(3,4-Dihydroxyphenyl)-N-hexylacrylamide]

Compound: EGCG palmitate
α-Amylase inhibition better than EGCG (α-amylase): 4.5 times
α-Glucosidase inhibition better than EGCG (α-glucosidase [9]): 52 times

Compound: O=C(/C=C/c1ccc(O)c(O)c1)NCCc1ccccc1 [CAPA, caffeic acid phenethyl amide]
Stability improvement compared to ester form ([8]; 25 °C): 118 fold
Stability improvement compared to ester form ([8]; 37 °C): 77 fold

IC50 (α-glucosidase [1]): 24.8 ± 0.46 µM
IC50 [2]: 58.4 ± 2.68 µM
IC50 ([3]; mean ± SEM, triplicate): 15.1 ± 0.3 µM
Compound: CCCCCCCCCCCCCCCCNC(=O)/C=C/c1ccc(O)c(O)c1 [CA16, (E)-3-(3,4-Dihydroxyphenyl)-N-hexadecylacrylamide]
